The structures appear in SMILES notation. pEC50, pIC50: −log10 of the molar value. Where two headings read alike, the source gives them in different places.

One data set concerns J1 mES cells. Description: SSEA1 pluripotency marker immunostaining, flow cytometry. As to conditions: day 10; 2 μM. The class given is cell-based, mouse.
The subject of data set [1] is H3K9me2 mark in bulk histones in several cell lines. As to conditions: cited from earlier work.
The subject of data set [2] is H3K9me2 levels in J1 mES cells. Nature of the data set: Cellular potency. Type of data set: cell-based. As to conditions: Mus musculus, 48 h, read-out: IC50 cellular potency.
In data set [3] the test system is HSC1-EF1α-EGFP-Puromycin retrovirus in J1 mES cells. Nature of the data set: Reactivation of silent EGFP retrovirus vector, flow cytometry. The class given is cell-based, mouse.
A further data set deals with MDA-MB-231 cells. Nature of the data set: MTT assay, MDA-MB-231. Type of data set: cell-based, human.
Data set [4] relates to histone marks in MDA-MB-231 cells. Nature of the data set: Quantitative MS analysis of histone modifications. Type of data set: cell-based, human. As to conditions: 1 μM for 48 h. Summed up: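 MDA-MB-231 cells were treated at 1 µM for 48 h. Histones were acid-extracted, derivatized with propionic anhydride and digested with trypsin. Mock and treated samples carried D0 or D5 propionyl labels. Peptides were analysed by LC-MS/MS on an Orbitrap, with all data manually verified.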

Another data set relates to cellular assays. Nature of the data set: Cellular assays, comparison with BIX01294. Type of data set: cell-based. As to conditions: Supplementary Fig. 1.
The next data set has as its system panel of 24 kinases. Description: Kinase selectivity panel. Type of data set: biochemical.
A further data set deals with SUV39H2 (Homo sapiens, UniProt Q9H5I1). Nature of the data set: SAHH-coupled assay, SUV39H2. As to conditions: SAHH-coupled assay. The class given is biochemical. Summed up:
(§1)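 A fluorescence-based coupled assay used S-adenosyl-L-homocysteine hydrolase to follow conversion of cofactor SAM to SAH by the methyltransferase. IC50 values are the average of at least two separate experiments.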

In data set [5] the test system is H3K9me2 levels in MDA-MB-231 cells. Nature of the data set: H3K9me2 in-cell western, MDA-MB-231. The class given is cell-based, human. As to conditions: read-out: IC50 for reduction of H3K9me2 levels; MDA-MB-231 cells, 48 h exposure, in-cell western.
Data set [6] has as its system retrovirus long terminal repeat and MAGEA2 promoter in mES cells. Description: Bisulfite sequencing DNA methylation in mES cells. The class given is cell-based, mouse. As to conditions: after 10 d of treatment. Summed up:
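J1 mouse ES cells were grown on 0.1% gelatin in DMEM with 15% ES-qualified FBS, 4 mM L-glutamine, 0.1 mM nonessential amino acids, 1 mM pyruvate, 0.55 mM 2-mercaptoethanol and LIF. They carried a silenced HSC1 retroviral EGFP-puromycin reporter driven by the EF1a promoter.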

Another data set concerns the target GLP (Homo sapiens, UniProt Q9H9B1). Description: SAHH-coupled assay, GLP. The class given is biochemical.
A further data set addresses PRMT3 (Homo sapiens, UniProt O60678). Nature of the data set: SAHH-coupled assay, PRMT3. Type of data set: biochemical. As to conditions: SAHH-coupled assay. In outline: as §1
In the next data set the target is T1, SETD8 (Homo sapiens, UniProt Q9NQR1).
T1 sequence (Q9NQR1 1-393): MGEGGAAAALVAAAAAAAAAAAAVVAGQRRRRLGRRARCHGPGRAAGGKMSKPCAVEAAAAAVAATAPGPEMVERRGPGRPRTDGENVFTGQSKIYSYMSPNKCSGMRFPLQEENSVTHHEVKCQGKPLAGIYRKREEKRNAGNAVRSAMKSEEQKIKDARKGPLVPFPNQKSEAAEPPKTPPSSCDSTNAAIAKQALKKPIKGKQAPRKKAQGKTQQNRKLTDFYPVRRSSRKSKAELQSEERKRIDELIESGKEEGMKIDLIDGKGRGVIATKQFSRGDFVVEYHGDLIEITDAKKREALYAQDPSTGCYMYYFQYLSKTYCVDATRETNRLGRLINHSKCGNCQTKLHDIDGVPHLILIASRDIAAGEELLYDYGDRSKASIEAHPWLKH
Nature of the data set: SAHH-coupled assay, SETD8. As to conditions: SAHH-coupled assay. Type of data set: biochemical. Summed up:
as §1

The next data set deals with T2, SETD7 (Homo sapiens, UniProt Q8WTS6).
T2 sequence (Q8WTS6 1-366): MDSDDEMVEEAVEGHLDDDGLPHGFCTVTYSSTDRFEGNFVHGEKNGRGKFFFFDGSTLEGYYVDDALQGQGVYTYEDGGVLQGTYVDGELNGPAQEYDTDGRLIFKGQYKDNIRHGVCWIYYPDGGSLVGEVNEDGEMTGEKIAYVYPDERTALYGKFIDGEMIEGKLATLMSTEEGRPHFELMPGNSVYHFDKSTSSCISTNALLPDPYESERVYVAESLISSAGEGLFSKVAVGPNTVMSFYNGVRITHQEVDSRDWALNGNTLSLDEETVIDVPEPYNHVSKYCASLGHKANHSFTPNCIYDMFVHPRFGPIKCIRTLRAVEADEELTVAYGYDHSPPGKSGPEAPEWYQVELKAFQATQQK
Nature of the data set: SAHH-coupled assay, SETD7. The class given is biochemical. As to conditions: SAHH-coupled assay. Summed up: as §1

In the next data set the target is T3, G9a (Homo sapiens, UniProt Q96KQ7).
T3 sequence (Q96KQ7 1-1210): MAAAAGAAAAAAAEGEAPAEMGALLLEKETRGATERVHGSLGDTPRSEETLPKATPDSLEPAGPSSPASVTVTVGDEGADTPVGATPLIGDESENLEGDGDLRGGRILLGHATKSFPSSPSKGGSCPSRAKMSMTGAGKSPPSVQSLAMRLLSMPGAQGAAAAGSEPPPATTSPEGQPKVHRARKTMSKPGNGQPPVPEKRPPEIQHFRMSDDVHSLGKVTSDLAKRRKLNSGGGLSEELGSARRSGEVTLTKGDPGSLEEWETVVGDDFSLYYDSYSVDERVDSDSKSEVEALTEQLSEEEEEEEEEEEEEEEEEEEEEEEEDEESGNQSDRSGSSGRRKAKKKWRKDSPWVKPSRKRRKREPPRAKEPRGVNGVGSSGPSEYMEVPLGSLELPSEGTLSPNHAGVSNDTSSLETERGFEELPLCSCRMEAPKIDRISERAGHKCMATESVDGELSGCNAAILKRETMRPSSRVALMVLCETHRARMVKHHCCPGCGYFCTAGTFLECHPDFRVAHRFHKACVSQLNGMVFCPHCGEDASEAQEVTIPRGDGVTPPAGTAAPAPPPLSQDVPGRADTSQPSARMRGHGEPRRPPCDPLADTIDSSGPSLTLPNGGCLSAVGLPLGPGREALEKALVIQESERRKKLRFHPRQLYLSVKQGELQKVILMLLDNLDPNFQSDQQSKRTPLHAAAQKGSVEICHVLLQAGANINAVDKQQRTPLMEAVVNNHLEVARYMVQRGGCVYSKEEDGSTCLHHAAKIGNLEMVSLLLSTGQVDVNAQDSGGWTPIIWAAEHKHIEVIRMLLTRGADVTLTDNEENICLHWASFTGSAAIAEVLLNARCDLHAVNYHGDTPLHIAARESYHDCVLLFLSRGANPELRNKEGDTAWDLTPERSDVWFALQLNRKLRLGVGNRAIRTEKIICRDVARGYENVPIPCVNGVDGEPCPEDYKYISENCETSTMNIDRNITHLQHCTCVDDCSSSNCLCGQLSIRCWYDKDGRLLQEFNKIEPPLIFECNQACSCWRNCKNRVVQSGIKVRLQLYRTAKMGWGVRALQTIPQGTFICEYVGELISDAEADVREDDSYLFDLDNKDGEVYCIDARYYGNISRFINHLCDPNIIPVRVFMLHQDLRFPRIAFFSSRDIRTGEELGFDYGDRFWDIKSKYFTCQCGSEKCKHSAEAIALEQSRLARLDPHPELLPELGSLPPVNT
Description: SAHH-coupled assay, G9a. Type of data set: biochemical.

Chain of PRMT3 (O60678 whole entry, species assumed): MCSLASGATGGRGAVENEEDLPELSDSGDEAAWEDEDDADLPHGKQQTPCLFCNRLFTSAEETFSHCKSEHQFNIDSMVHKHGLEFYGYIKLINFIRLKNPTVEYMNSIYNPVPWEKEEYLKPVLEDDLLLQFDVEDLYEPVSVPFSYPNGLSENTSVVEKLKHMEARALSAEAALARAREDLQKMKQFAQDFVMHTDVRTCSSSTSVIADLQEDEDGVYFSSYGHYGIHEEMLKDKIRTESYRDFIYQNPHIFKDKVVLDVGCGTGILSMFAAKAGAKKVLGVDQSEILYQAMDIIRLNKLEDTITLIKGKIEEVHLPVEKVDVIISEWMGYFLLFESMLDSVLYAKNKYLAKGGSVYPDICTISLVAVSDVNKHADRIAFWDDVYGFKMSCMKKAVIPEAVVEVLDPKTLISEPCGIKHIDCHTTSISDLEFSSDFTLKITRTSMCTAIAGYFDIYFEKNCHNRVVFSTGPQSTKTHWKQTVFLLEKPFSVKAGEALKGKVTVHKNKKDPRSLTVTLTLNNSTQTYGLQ
Chain of SUV39H2 (Q9H5I1 whole entry, species assumed): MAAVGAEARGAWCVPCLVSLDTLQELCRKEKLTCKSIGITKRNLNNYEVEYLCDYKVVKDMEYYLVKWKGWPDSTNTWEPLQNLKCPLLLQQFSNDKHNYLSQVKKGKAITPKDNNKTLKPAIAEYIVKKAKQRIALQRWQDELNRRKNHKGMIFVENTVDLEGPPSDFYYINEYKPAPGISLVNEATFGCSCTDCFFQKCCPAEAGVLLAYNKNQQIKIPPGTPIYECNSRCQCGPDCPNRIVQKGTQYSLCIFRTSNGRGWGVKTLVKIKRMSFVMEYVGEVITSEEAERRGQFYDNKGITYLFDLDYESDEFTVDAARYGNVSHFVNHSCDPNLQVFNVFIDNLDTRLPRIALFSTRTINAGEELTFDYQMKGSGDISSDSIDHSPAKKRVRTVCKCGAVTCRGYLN
Chain of GLP (Q9H9B1 whole entry): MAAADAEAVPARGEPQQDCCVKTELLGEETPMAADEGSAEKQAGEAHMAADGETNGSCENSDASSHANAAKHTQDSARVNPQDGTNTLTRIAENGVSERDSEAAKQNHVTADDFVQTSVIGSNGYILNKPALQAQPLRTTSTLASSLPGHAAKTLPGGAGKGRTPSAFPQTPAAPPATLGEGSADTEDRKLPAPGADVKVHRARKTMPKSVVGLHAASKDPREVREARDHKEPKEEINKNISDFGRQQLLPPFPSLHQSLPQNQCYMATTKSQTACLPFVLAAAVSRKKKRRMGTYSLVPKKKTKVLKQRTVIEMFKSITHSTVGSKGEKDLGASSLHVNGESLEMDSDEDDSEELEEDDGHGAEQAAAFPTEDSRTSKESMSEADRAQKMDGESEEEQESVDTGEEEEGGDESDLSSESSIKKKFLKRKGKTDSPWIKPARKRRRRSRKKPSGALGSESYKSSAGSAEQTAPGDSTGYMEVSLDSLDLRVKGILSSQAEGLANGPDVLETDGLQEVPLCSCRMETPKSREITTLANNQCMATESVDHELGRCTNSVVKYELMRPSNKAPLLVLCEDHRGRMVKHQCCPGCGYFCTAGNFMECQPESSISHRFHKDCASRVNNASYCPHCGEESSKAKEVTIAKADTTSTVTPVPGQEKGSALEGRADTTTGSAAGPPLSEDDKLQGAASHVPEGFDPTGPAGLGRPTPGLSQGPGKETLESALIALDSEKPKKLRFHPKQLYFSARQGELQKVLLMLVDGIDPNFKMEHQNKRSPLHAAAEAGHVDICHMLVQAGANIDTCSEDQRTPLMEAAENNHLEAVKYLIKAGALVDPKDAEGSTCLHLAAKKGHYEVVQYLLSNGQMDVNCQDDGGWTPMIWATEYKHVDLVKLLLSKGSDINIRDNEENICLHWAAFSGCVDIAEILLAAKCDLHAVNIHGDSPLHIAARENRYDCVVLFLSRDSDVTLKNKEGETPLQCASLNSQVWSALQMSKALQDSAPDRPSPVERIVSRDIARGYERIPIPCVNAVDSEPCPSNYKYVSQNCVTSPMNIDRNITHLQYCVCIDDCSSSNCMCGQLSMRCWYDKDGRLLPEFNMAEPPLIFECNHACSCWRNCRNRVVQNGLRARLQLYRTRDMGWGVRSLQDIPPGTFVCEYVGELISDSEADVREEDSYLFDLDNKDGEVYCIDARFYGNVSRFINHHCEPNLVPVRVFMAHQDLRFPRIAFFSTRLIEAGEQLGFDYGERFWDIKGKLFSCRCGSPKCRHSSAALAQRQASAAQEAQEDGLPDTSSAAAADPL

Turning to `COc1cc2nc(N3CCCN(C)CC3)nc(NC3CCN(Cc4ccccc4)CC3)c2cc1OC` [BIX01294, reference compound], the SSEA1 positive cells with J1 mES cells amounted to 65%. Moreover, the “abundance of H3K9me2 mark in bulk histones” value in [1] (at 4.1 μM, several cell lines) is “reduced”. Moreover, the “concentration toxic to cells” value in data set [1] is “higher than 4.1 μM”. Further, the pIC50 in [2] was 5.69. In addition, the “EGFP+ cells” value in data set [3] (day 10, 2 μM, untreated 36%) came to 53%. Moreover, in data set [3] (day 12, 2 μM), the “state of treated cells” value is “arrested or died”. For the same compound, the negative-log EC50 (pEC50) in the data set with MDA-MB-231 cells (Homo sapiens, MDA-MB-231, read-out: EC50 cellular toxicity (MTT)) was 5.57. Moreover, in data set [4], the “levels of H3K9me2 by quantitative MS” value is listed as “to a lesser extent than UNC0638 did” and the “levels of H3K9me3 by quantitative MS” value is “remained constant”.
Take `COc1cc2c(NC3CCN(C)CC3)nc(N3CCCN(C)CC3)nc2cc1OCCOCCN(C)C` [UNC0321]: the “potency in cellular assays relative to BIX01294” value in the data set on cellular assays is on record as “less potent than BIX01294”.
In the case of `COc1cc2c(N(C)C3CCN(C(C)C)CC3)nc(C3CCCCC3)nc2cc1OCCCN1CCCC1` [UNC0737], the “activity against panel of 24 kinases” value in the data set with panel of 24 kinases is “inactive”. Also, the IC50 result against SUV39H2, against PRMT3, at SETD8 and at SETD7 was “inactive” in each case. Moreover, the pIC50 is < 5.30 in data set [5], < 5.00 against GLP and 5.30 at G9a (SAHH-coupled assay). Also, in data set [3] (500 nM, above the 36% EGFP+ cells of untreated sample), the “reactivation of EGFP expression” value was “did not reactivate EGFP expression”. For the same compound, in data set [6], the “DNA methylation of retrovirus LTR and MAGEA2 promoter” value was “hypermethylated”. Further, the pEC50 in the data set with MDA-MB-231 cells (read-out: EC50 cellular toxicity (MTT), MDA-MB-231 cells (n = 3)) is 5.06. For the same compound, the “fold less potent than UNC0638” value on G9a (G9a and GLP biochemical assays) is reported as > 300 fold.

Values taken from publication PMC3184254 (Nature Chemical Biology, 2011).
